Most compounds without a hit are left out; they make up all but 3.5% or so of the library.
RGS4 block = inhibitors of human RGS4. B-score at 10 µM. HEK293 M3R/RGS4 inducible, Fluo-4 calcium flux; hits give high values; triggered by carbachol at its EC20. P49798. 310,000 tested, 0.45% active;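 active = B-score, a plate-corrected calcium signal, over three deviations above library mean, with baseline fluorescence within five deviations of library mean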;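 also: RGS4 expression induced by doxycycline in cells with stable M3 receptor; B-score is computed from the integrated fluorescence ratio over baseline after carbachol; higher B-score means a larger calcium signal and so more RGS4 inhibition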
Target sequence (P49798 whole entry, looked up): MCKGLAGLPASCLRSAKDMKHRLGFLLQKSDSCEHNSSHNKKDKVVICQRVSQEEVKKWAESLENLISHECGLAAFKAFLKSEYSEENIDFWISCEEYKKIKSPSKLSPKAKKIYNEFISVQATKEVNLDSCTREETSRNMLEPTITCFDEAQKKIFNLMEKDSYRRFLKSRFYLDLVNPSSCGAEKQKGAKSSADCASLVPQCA
MrgX1 antagonist = blocks BAM8-22 activation of human MrgX1 receptor. Q96LB2. MRGX1-HEK293 calcium flux, Fluo-4, BAM8-22 antagonism; hits give low values. B-score at 10 µM. 310,000 tested, 1.3% active. AID 588676;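 active = calcium-response B-score plate-corrected more than 3 library SD below zero, starting fluorescence within 5 deviations, no agonist response on first addition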;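 also: peak minus trough fluorescence over baseline after final BAM8-22 challenge near maximal dose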
Target sequence (Q96LB2 whole entry, looked up): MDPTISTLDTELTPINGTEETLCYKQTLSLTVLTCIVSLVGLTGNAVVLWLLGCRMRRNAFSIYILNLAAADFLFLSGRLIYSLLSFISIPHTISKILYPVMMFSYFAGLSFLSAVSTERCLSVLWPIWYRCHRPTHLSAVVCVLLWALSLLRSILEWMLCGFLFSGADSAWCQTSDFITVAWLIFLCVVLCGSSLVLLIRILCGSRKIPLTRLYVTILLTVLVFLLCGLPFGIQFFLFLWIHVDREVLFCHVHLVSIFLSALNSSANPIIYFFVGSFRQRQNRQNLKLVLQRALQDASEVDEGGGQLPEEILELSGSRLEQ
RGS4 act = RGS4 potentiation or activation. HEK293 M3R/inducible RGS4, carbachol calcium flux Fluo4; hits give low values. B-score at 10 µM. 310,000 tested, 0.92% active;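 active = B-score of the integrated calcium signal more than 4 SD below the library mean, with starting fluorescence not abnormally high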;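 also: negative B-score means reduced calcium response which marks RGS4 activation or potentiation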
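Detection: kinetic calcium fluorescence imaging with Fluo4-AM dye, 2 µM / Material: HEK293 cells with stable M3R and inducible RGS4 / Schedule: recording 10 s baseline at 1 Hz, 100 s post-agonist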
MrgX1 allo act = allosterically activates human MrgX1 receptor signaling; Q96LB2; MrgX1-HEK293, Fluo-4 calcium flux, FDSS; hits give high values; B-score at 10 µM; 310,000 tested, 0.63% active;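 active = plate-corrected calcium response at least 3 library SD above typical, normal starting fluorescence, not activating the receptor alone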;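 also: compound read alongside a low EC10 to EC30 dose of BAM8-22 agonist; peak minus trough fluorescence over baseline measured at the second addition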
MrgX1 ag = agonists of human MrgX1 receptor; B-score at 10 µM; 310,000 tested, 0.44% active; MrgX1-HEK293 cells, Fluo-4 calcium fluorescence, agonist mode; hits give high values; Q96LB2; AID 588627;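 active = calcium response B-score plate-corrected fluorescence ratio at least 3 library SD, with starting fluorescence B-score inside 5 SD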
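Material: MrgX1-expressing HEK293 cells / Dosing: compound as first of three additions / Incubation: overnight seeding, then 1 h dark dye loading / Signal: Fluo-4 NW calcium fluorescence / Evaluation: B-scored fluorescence response ratio / Benchmarks: positive and negative control wells on each plate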
MrgX1 PAM conf = human MrgX1 positive allosteric modulation, re-confirmation; shares compounds with MrgX1 allo act; MrgX1-HEK293, Fluo-4 calcium fluorescence, FDSS; activation (ratio percentage), % at 10 µM; 1,200 tested, 13% active; AID 602413;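 active = ratio at least 3 SD above the weak peptide control, stable starting fluorescence, no direct agonism earlier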;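 also: compound followed by low BAM8-22 agonist challenge near EC20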
MrgX1 antag conf = human MrgX1 receptor antagonism, re-confirmation screen; shares compounds with MrgX1 antagonist; MrgX1-HEK293, BAM8-22 calcium flux, Fluo-4; hits give low values; remaining BAM8-22 calcium response % of control (hits give low values), % at 10 µM; 2,300 tested, 19% active; AID 602420;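 active = remaining agonist calcium response no higher than 100% minus 3 SD of agonist-only control wells, with starting fluorescence near control levels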;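 also: agonist BAM8-22 given at a near maximal EC90 to ECmax level; peak minus minimum fluorescence divided by baseline after agonist addition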
HEK293 Ca flux = counter-screen for MrgX1 antagonists: effect in parental HEK293 cells. shares compounds with MrgX1 antagonist. Fluo-4 calcium fluorescence, FDSS. fluorescence ratio F(max-min)/F0 at 10 µM. 4,000 tested, 2% active. AID 624111;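 active = duplicate-averaged calcium fluorescence ratio at least three times the standard deviation of buffer wells, a nonspecific response in parental cells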
HEK293 Ca counter = activity in parental HEK293 cells without MrgX1. fluorescence ratio F(max-min)/F0 at 10 µM. 4,000 tested, 0.4% active. parental HEK293 calcium flux, Fluo-4 fluorescence ratio; hits give high values. shares compounds with MrgX1 antagonist. AID 624114;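 active = calcium fluorescence ratio, averaged over duplicates, at least 3 SD of the buffer-well ratio, meaning a nonspecific response in receptor-free cells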;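 also: untransfected parental HEK293 lacking MrgX1 used as counterscreen for MrgX1 allosteric activators; fluorescence change taken during the second addition on a kinetic imager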
HEK293 Ca cntr2 = MrgX1 activator counter-screen hit in parental HEK293 cells | fluorescence ratio F(max-min)/F0 at 10 µM | shares compounds with MrgX1 antagonist | AID 624115 | Fluo-4 calcium fluorescence (FDSS); hits give high values | 4,000 tested, 8.7% active;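 active = calcium fluorescence ratio at least three times the spread of buffer wells, meaning a non-specific response in parental cells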
Numbers without * were called inactive; i = inactive; . = no result given.

SMILES | RGS4 block | MrgX1 antagonist | RGS4 act | MrgX1 allo act | MrgX1 ag | MrgX1 PAM conf | HEK293 Ca flux | HEK293 Ca counter | HEK293 Ca cntr2 | others
O=C1Nc2ccccc2/C1=C/c1ccccc1Cl | i | i | i | i | i | . | . | . | .
CCOC(=O)c1c(NC(=O)C2CCCCC2C(=O)O)sc2c1CCCCC2 (stereo not drawn) | i | i | i | 16* | i | i | i | i | i
Cn1c(=O)[nH]c(=O)c2c1nc(N1CCNCC1)n2Cc1ccccc1Cl | i | i | i | 10* | i | i | i | i | i
CC(=O)NNC(=O)c1sc(=S)n2c1[nH]c(=O)c1sccc12 | i | i | i | i | i | . | . | . | .
Cc1ccc(-c2nc3ccccn3c2Nc2ccccc2)o1 | i | i | i | i | i | . | . | . | .
Cc1cccc(CC(=O)c2c[nH]c3ccccc23)c1 | i | i | i | i | i | . | . | . | .
O=S(=O)(Nc1nc2ccccc2s1)c1ccc(Br)s1 | i | i | i | 7.2* | i | i | i | i | i
COc1ccccc1-c1cn[nH]c1-c1ccc(OCc2ccccc2)cc1O | i | i | i | i | i | . | . | . | .
CC(=O)Cc1nsc(NC(=O)c2ccc(Br)o2)n1 | i | i | i | 7.4* | i | i | i | i | i
O=C(COc1ccc(Cl)cc1Cl)Nc1cccnc1 | i | i | i | 8.7* | i | i | i | i | i
O=C(CCc1ccccc1)N1CCN(c2ccc(F)cc2)CC1 | i | i | i | 8.9* | i | i | i | i | i
Cc1ccc(OCc2n[nH]c(=S)n2-c2ccc(Br)cc2)cc1 | i | i | i | 7.6* | i | i | i | i | i
Cc1ccc([N+](=O)[O-])cc1S(=O)(=O)Nc1ccc(-c2ccc(N3CCOCC3)nn2)cc1 | i | i | i | 29* | i | 8.1%* | i | i | i
COc1ccc(-c2nnc(NC(=O)c3cc(C)on3)s2)cc1 | i | i | i | 8.2* | i | i | i | i | i
O=S(=O)(Nc1nc2ccccc2s1)c1ccc(Cl)s1 | i | -5.3* | i | 9.1* | i | i | i | i | i | MrgX1 antag conf=i
COc1cc(SC)ccc1C(=O)OCC(=O)N1CCCC1 | i | i | i | 11* | i | i | i | i | i
CN1C(=O)c2ccc(N3CCCC3)cc2C1=O | i | i | i | i | i | . | . | . | .
O=C(COC(=O)c1cccc(O)c1)Nc1ccc(OC(F)F)cc1 | i | i | i | 10* | i | i | i | i | i
COc1ccc2[nH]c(=O)c(CN(Cc3cccnc3)Cc3nnnn3CC3CCCO3)cc2c1 (stereo not drawn) | i | i | i | 26* | i | i | i | i | i
Cn1ccnc1C1CCCCN1Cc1nc(Cc2ccccc2F)no1 (stereo not drawn) | i | i | i | i | i | . | . | . | .
Cc1ccc(S(=O)(=O)N2CCCC2C(=O)OCC(=O)Nc2ccc3c(c2)OCO3)cc1 (stereo not drawn) | i | i | i | 17* | i | i | i | i | i
COc1ccc(OC)c(-c2csc(N(Cc3ccco3)C(=O)c3cccs3)n2)c1 | i | i | i | i | i | . | . | . | .
CN(CCc1cn[nH]c1)C(=O)C1CCC(=O)N(CC2CCCCC2)C1 (stereo not drawn) | i | . | i | . | . | . | . | . | .
CCCc1cc(-c2n[nH]c(=S)n2CC(C)C)cs1 | i | i | i | i | i | . | . | . | .
COc1cc(/C=C2\N=C(c3ccccc3)OC2=O)ccc1OC(C)=O | i | i | i | i | i | . | . | . | .
SMILES | RGS4 block | MrgX1 antagonist | RGS4 act | MrgX1 allo act | MrgX1 ag | MrgX1 PAM conf | HEK293 Ca flux | HEK293 Ca counter | HEK293 Ca cntr2 | others
Cc1nn(CC(=O)N2CCOCC2)c(=O)c2ccccc12 | i | i | i | i | i | . | . | . | .
CC(=O)c1c(C)n(-c2ccccc2)c2ccc(OCC(N)=O)cc12 | i | i | i | i | i | . | . | . | .
CC(=O)Cc1nsc(NC(=O)c2ccc(-c3cccc(Cl)c3)o2)n1 | i | i | i | 13* | i | 15%* | i | i | i
COc1ccc(CC(=O)Nc2ccccc2Oc2ccccc2)cc1 | i | i | i | 8.3* | i | i | i | i | i
CN1/C(=C\C=O)C(C)(C)c2ccccc21 | i | i | i | i | i | . | . | . | .
Cc1nc2ccc3nc(NC(=O)C4COc5ccccc5O4)sc3c2s1 (stereo not drawn) | i | i | i | 8.1* | i | 7.8%* | i | i | i
Cc1cc(Br)ccc1NC(=O)CN(C)C(=O)COc1cccc2c1OC(C)(C)C2 | i | i | i | i | i | . | . | . | .
COc1ccc(Cl)cc1N(CC(=O)NCCSc1ccccn1)S(=O)(=O)c1ccccc1 | i | i | i | i | i | . | . | . | .
c1ccc(COc2ccc(OCCN3CCCC3)cc2)cc1 | i | i | i | i | i | . | . | . | .
CCC(=O)N1c2ccc(S(=O)(=O)NCCc3ccc(OC)c(OC)c3)cc2CC1C (stereo not drawn) | i | i | i | i | i | . | . | . | .
CCNc1nc(Sc2ccc(C)cc2)cc(C(F)(F)F)n1 | i | i | i | 6.8* | i | 15%* | i | i | i

Assay outcomes from PubChem.
